Scp-1 inhibitor: Scp-1 phosphatase inhibitors, primary screen, biochemical, colorimetric, uHTS; Carboxy-terminal domain RNA polymerase II polypeptide A small phosphatase 1 (Homo …; Recombinant Scp1, phosphopeptide, malachite green phosphate absorbance; inhibition, % at 20 µM; hit rate 0.88% among 340,000; AID 493091, 2011;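 active = inhibition above about 50% at 20 µM, limit read from the data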;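 also: plate controls were DMSO wells with enzyme for no effect and wells lacking enzyme for full effect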
Target sequence (Q9GZU7 76-261 limits assumed): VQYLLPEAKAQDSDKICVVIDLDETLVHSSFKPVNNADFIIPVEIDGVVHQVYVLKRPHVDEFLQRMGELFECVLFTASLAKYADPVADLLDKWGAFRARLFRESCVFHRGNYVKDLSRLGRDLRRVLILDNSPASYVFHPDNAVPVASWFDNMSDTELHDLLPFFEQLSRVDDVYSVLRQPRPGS
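Material – SCP-1 phosphatase catalytic domain, residues 76-261 · Buffer or medium – Acidic Tris acetate buffer with magnesium and detergent · Also added – Phospho 17-mer peptide substrate · Compound – single 20 µM dose, 1% DMSO · Times – 45 min room-temperature reaction, 5 min colour, 30 min stabiliser · Technique – Phosphate-binding colour reagent, absorbance read at 630 nm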
STEP inh: STEP phosphatase inhibitors, primary screen, biochemical, fluorescence intensity, uHTS; recombinant STEP, OMFP fluorogenic substrate; hit rate 0.25% among 360,000; Tyrosine-protein phosphatase non-receptor type 5 (Homo sapiens), P54829; inhibition, % at 20 µM;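 active = inhibition at 20 µM, scaled per plate between control wells, above about 37%, limit read from the data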;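 also: 0% = DMSO with enzyme and substrate and 100% = substrate only without enzyme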
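Assay system: isolated STEP enzyme / Timing: 20 min at room temperature, dark / Doses: 20 µM, 1% DMSO / Technique: fluorescence intensity, excitation 480 nm, emission 540 nm / Reagent: fluorogenic phosphatase substrate OMFP at 25 µM final / Measure: percent inhibition scaled to no-enzyme and uninhibited-enzyme controls, plate-pattern corrected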
NadD block: inhibitors of S. aureus NadD, primary screen, biochemical, colorimetric, uHTS; inhibition, % at 20 µM; hit rate 0.78% among 360,000; purified NadD enzyme, colorimetric absorbance read-out; in the data active = inhibition above about 26%
SUMO1 PPI mod: modulators of SUMO1 protein-protein interactions, primary screen, biochemical, uHTS | hit rate 0.33% among 360,000 | inhibition, % at 20 µM | SUMO1 binding to a labelled peptide, TR-FRET, 1 h | Small ubiquitin-related modifier 1 (Homo sapiens), P63165; in the data active = inhibition above about 37%
Target sequence (P63165 whole entry, looked up): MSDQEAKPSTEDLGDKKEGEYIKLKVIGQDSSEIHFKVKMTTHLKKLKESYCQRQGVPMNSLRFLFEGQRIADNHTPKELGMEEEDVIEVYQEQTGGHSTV
DNMT1 inh: human DNMT1 methyltransferase inhibitors, primary screen, biochemical, molecular beacon, fluorescence, HinP1I cleavage, uHTS; DNA (cytosine-5)-methyltransferase 1 (Homo sapiens), P26358; inhibition (reported as % activation of signal), % at 10 µM; hit rate 0.83% among 360,000; in the data active = inhibition above about 50%
LMPTP block: LMPTP phosphatase inhibitors, primary screen, biochemical, fluorescence intensity, uHTS. Low molecular weight phosphotyrosine protein phosphatase (Homo sapiens), P24666. hit rate 0.22% among 360,000. recombinant LMPTP-A, OMFP fluorogenic substrate. inhibition, % at 20 µM;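 active = compounds that cut the enzyme signal by at least half of the control window in the single-dose screen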;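 also: plate controls were DMSO wells with enzyme plus substrate for no effect and substrate without enzyme for full effect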
Target sequence (P24666 whole entry, looked up): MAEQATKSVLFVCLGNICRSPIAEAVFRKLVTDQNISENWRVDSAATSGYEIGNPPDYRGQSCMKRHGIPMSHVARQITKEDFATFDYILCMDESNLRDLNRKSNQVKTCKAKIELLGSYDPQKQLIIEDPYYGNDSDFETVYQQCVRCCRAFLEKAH
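Test system: LMPTP-A phosphatase enzyme. Amount: LMPTP-A at 0.625 nM final in the reaction. Reagent: OMFP substrate, 400 µM final. Times: 50 min at room temperature. Signal: endpoint fluorescence intensity from OMFP dephosphorylation. Read-out basis: % inhibition. Benchmarks: no-enzyme and uninhibited controls.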
The depositor's hits bear a star; i = inactive; · = not tested or not shown; + = active, no number; ! = not active in a repeat. Rows were chosen to be rich in hits. Some 2.3% of all compounds tested hit in one or more screens of this group.

SMILES	Scp-1 inhibitor	STEP inh	NadD block	SUMO1 PPI mod	DNMT1 inh	LMPTP block
N=c1c(C(=O)NCc2ccc3c(c2)OCO3)cc2c(=O)n3ccccc3nc2n1Cc1cccnc1	-3	2	30	-21	0	65*
C=CCn1c(=O)[nH]c2nc3cc(N=CN(C)C)c(C)cc3nc2c1=O	-12	-10	0	-35	12	0
COc1cc(Cl)c(C)cc1NC(=O)c1cccc(OC)c1OC	-6	0	-5	-1	-4	5
O=c1cc(-c2ccc(O)cc2)oc2cc(O)cc(O)c12	-9	-2	-5	-4	-5	1
CC[n+]1c(/C=C/c2c[nH]c3ccccc23)ccc2cc(C)ccc21	68*	·	·	·	·	·
O=C1CC(c2ccc(O)cc2)Oc2cc(O)cc(O)c21 (centres undefined)	-11	-2	6	4	2	0
O=C1C(=Cc2ccco2)C(=O)c2ccccc21	-4	2	-1	6	-2	1
COc1cc(/C=C/c2ccc(O)cc2)cc(OC)c1	1	-3	3	4	-34	3
Nc1ccc(Oc2ccc3nc(-c4ccccc4)c(-c4ccc([N+](=O)[O-])cc4)nc3c2)cc1	15	1	32*	-10	-7	2
O=C1N/C(=N/NC(=O)c2cccc3ccccc23)S/C1=C\c1ccccc1OCc1ccccc1	-10	8	82*	2	48	5
Cc1ccc(C)c(OCC(=O)NNC(=O)c2ccc(NC(=O)C3CC3)cc2)c1	-2	-3	-4	4	-1	-1
Cc1ccc(NC(=O)Cn2nnc(C(=O)NCCc3ccccc3)c2N)c(C)c1	18	-2	-3	3	53*	41
CC[C@H](C)[C@H]1CNC(=O)C(=O)N1CC1CCN(CCCc2ccc(OC)c(OC)c2)CC1	1	-1	-2	3	6	-2
Cc1c(C(=O)OCCOC(C)C)[nH]c2c1C(=O)CC(c1ccco1)C2 (centres undefined)	49	1	0	15	32	59*
O=C(c1cc(-c2ccco2)nc2ccccc12)N1CCN(Cc2ccccc2)CC1	-6	3	11	-2	-3	1
Nc1nonc1-n1nnc(C(=O)N/N=C/c2cccs2)c1-c1ccc2c(c1)OCO2	13	0	20	-22	1	2
Cc1ccc(C)c(NC(=O)CN(C)C(=O)c2ccc(S(=O)(=O)N(C)c3ccccc3)cc2)c1	-2	-2	-1	-1	0	0
CCOc1ccc(S(=O)(=O)Nc2ccc(C(=O)N/N=C(\C)c3ccc(-n4ccnc4)cc3)cc2)cc1	0	5	42*	-3	2	6
CCCCn1c(NS(=O)(=O)c2ccccc2)c(S(=O)(=O)c2ccc(C)cc2)c2nc3ccccc3nc21	-11	2	15	48*	80*	25
COc1ccc(Br)cc1C(=O)Nc1ccc(C(=O)NCC(C)C)cc1	-8	0	-1	2	0	0
CN(CC1CCOCC1)C(=O)CC1C(=O)NCCN1Cc1cccc(Oc2ccccc2)c1 (centres undefined)	-3	0	-1	3	7	-1
CCCOc1ccc(-c2nn(-c3ccccc3)cc2/C=C2\SC(N)=NC2=O)cc1	-5	4	-3	11	55*	0
O=C1OC(c2ccc(Br)cc2)=N/C1=C\c1ccco1	3	4	1	-4	2	1
O=C(CNC(=O)c1ccccc1)N/N=C/c1ccccc1Cl	-6	-1	-7	48*	-5	-1
CCOCCOC(=O)c1cccc2c1-c1ccccc1C2=O	-10	0	-12	-31	7	-1
SMILES	Scp-1 inhibitor	STEP inh	NadD block	SUMO1 PPI mod	DNMT1 inh	LMPTP block
O=C(NC1CCCCC1)C1c2ccccc2OCC(=O)N1CC(F)(F)F (centres undefined)	·	·	2	-7	·	-2
O=C(O)C1Nc2ccc(Br)cc2C2C=CCC12 (centres undefined)	69*	94*	31*	94*	93*	84*
COc1cccc(-c2nnc3n2N=C(c2cccc(Br)c2)CS3)c1	-5	-1	12	49*	29	-3
O=C(Nc1nc(-c2cccc3ccccc23)cs1)c1ccc2c(c1)S(=O)(=O)c1ccccc1C2=O	-2	6	29	-18	6	-3
COc1ccc(C(=O)NC(C(=O)NCC(=O)Nc2c(C)cccc2C)C(C)C)cc1 (centres undefined)	-4	-2	2	-3	3	0
CC(=O)Oc1ccc2c(c1)Oc1cc(OC(C)=O)ccc1C21OC(=O)c2ccccc21	-5	-6	0	i	+	-1
CCCCn1c(NC(=O)c2ccco2)c(S(=O)(=O)c2ccc(C)cc2)c2nc3ccccc3nc21	-3	-2	24	42*	35	6
O=C(COC(=O)c1ccc([N+](=O)[O-])s1)NCc1ccc(F)cc1	-10	2	-5	49*	28	0
CCN=C(N/N=C/c1ccc([N+](=O)[O-])cc1)SC	104*	-2	17	-22	4	-2
NC(=O)c1c(NC(=O)Cn2nc(C(=O)O)c3ccccc3c2=O)sc2c1CCC2	17	0	1	66*	-13	4
COc1ccccc1OCCNC(=O)c1ccc2c(c1)OCCO2	2	2	2	0	-3	-1
CC1CCCC(NC(=O)CCN2C(=O)COc3ccccc32)C1C (centres undefined)	·	2	0	1	3	0
COCCn1c(-c2ccc(SC)cc2)nc2c1c(=O)[nH]c(=O)n2CC(C)C	-10	-3	-3	2	-1	0
Cc1c(NC(=O)COC(=O)c2cc(-c3ccc(-c4ccccc4)cc3)nc3ccccc23)c(=O)n(-c2ccccc2)n1C	21	-1	50*	-3	30	5
O=[N+]([O-])c1cc(CN2CCOCC2)c2cccnc2c1O	66*	·	·	·	·	·
Cc1ccc(S(=O)(=O)NC2=C(N3CCN(c4ccccc4F)CC3)C(=O)c3ccccc3C2=O)cc1	0	4	34*!	-32	-15	4
